Laboratory results reported in ChEMBL document CHEMBL4513216, “Probing the Open Global Health Chemical Diversity Library for Multistage-Active Starting Points for Next-Generation Antimalarials” (ACS Infect Dis, 2020).

Test: Toxicity liver stage against HepG2, at 10uM
Format: cell-based
Design: test concentration 10 uM, cell line HepG2-A16-CD81EGFP
Settings: human, HepG2-A16-CD81EGFP cells; read-out: INHIBITION
How it was run: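 Uninfected HepG2-A16-CD81EGFP cells, 3 × 10^3 per well, 1536-well, plated on prespotted compound at 10 μM final, parasite-free screening media added to match infected plates; puromycin 10 μM positive, DMSO 0.5% negative; run in parallel with 48 h PbLuc assay at 37 °C, 5% CO2; viability by CellTiter-Glo luminescence, normalized to controls.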
In the case of CC(C)Oc1cccc(C(=O)C2CCCN(S(=O)(=O)C(C)C)C2)c1 (configuration not stated), the cytotoxicity at 10 µM is reported as 5.47%. Work on COc1ccc2c(c1)CN(Cc1ccco1)C(=O)CCN2 yielded a cytotoxicity at 10 µM of -2.59%. Compound CN1CCN2C[C@@H](CO)[C@H](c3ccccc3)[C@H]2C1 has a cytotoxicity at 10 µM of 8.78%. COCCn1ccc2c(C(=O)O)cccc21 gave a cytotoxicity at 10 µM of -3.37%. Work on Cc1cc(NCCN)nc(-c2ccccc2O)n1 yielded a cytotoxicity at 10 µM of 7.61%. CC(C)(CO)Nc1c(NCc2ccccc2)c(=O)c1=O showed a cytotoxicity at 10 µM of -2.96%. For CC1CCCN(c2nccn3c(=O)[nH]nc23)C1 (configuration not stated), the cytotoxicity at 10 µM was 12.1%. For COc1ccc(Cc2nnc(NC(=O)C3CC34CCC4)s2)cc1OC (configuration not stated), the cytotoxicity at 10 µM was -2.21%. CNC(=O)C1CN(C(=O)c2cccs2)CCN(S(C)(=O)=O)C1 (configuration not stated) showed a cytotoxicity at 10 µM of 2.41%. CS(=O)(=O)c1cncnc1C1CCCN(C(=O)Cc2ccccc2F)C1 (configuration not stated) gave a cytotoxicity at 10 µM of 2.72%. Cc1cc(N2CCCC2(C)c2nc(C)cc(C(=O)N(C)C)n2)ncn1 (configuration not stated) gave a cytotoxicity at 10 µM of -0.846%. Compound O=C(c1ccccn1)N1CCC2(CNS(=O)(=O)c3cnccc3O2)C1 (configuration not stated) has a cytotoxicity at 10 µM of 14.5%. For CCN(Cc1c(F)cccc1F)C(=O)c1ccncc1O, the cytotoxicity at 10 µM was -1.22%. For Cc1c(C(=O)N2CC(=O)N(C)C2)nnn1-c1cccc2cccnc12, the cytotoxicity at 10 µM was 5.64%. Work on CCOc1ccc(NC(=O)c2[nH]c(C)cc2C)cc1CO yielded a cytotoxicity at 10 µM of 21.3%. In the case of CC(C)OCCC(=O)NCC(O)c1c(Cl)cccc1Cl (configuration not stated), the cytotoxicity at 10 µM is reported as -6.93%. For O=C(NCc1ccc(-n2cncn2)nc1)c1cc[nH]n1, the cytotoxicity at 10 µM was -7.45%. In the case of O=c1[nH]c(C2CCOC2)nc2ccc(Br)cc12 (configuration not stated), the cytotoxicity at 10 µM is reported as 7.85%. Compound CC1CN(C)CCN1C(=O)c1cccn1Cc1cccnc1 (configuration not stated) has a cytotoxicity at 10 µM of -13.5%. With CCc1cc(NCCCc2nc(C)no2)nc(-c2ccncc2)n1 the cytotoxicity at 10 µM was 2.63%. Work on CC(C)(C(=O)N1CCC(CS(N)(=O)=O)CC1)c1ccccc1F yielded a cytotoxicity at 10 µM of 6.03%. COc1ccc(N2CCC(NCc3csc(C(C)C)n3)CC2)cc1 gave a cytotoxicity at 10 µM of -15.9%. Work on O[C@@H]1Cc2ccccc2[C@@H]1Nc1ncccc1F yielded a cytotoxicity at 10 µM of 13.3%. In the case of O=C(NCc1ccccc1Cn1ccnc1)N1CCOCC1, the cytotoxicity at 10 µM is reported as 0.84%. Cn1ccnc1CNC(=O)Nc1ccc(OC2CCC2)c(F)c1 gave a cytotoxicity at 10 µM of -4.92%. CCOC(=O)NC(CNC(=O)c1cccnc1SC)CC(C)C (configuration not stated) gave a cytotoxicity at 10 µM of 6.68%. CC(C)(C)c1noc(OCC(=O)NC2CCCC2)n1 showed a cytotoxicity at 10 µM of 2.68%. With CC(=O)N1CCC(C(=O)NCCN2CCCC(C)C2)CC1 (configuration not stated) the cytotoxicity at 10 µM was 10.7%. Work on O=C(Nc1ccnc(OC2CCOC2)c1)c1ccc(F)cc1Cl (configuration not stated) yielded a cytotoxicity at 10 µM of 3.44%. In the case of Cc1cc(C)n(-c2ccccc2NC(=O)NCCCN(C)S(C)(=O)=O)n1, the cytotoxicity at 10 µM is reported as -4.01%. CCN1CCCN(c2ncccc2C(=O)N2CCCCC2)CC1 gave a cytotoxicity at 10 µM of -5.1%. CS(=O)(=O)Cc1nc(CNc2ccc(F)c(F)c2)cs1 gave a cytotoxicity at 10 µM of -6.92%. With NS(=O)(=O)N1CCC(C(=O)Nc2cccc(OC(F)F)c2)CC1 the cytotoxicity at 10 µM was -9.5%. With CN(C)CCN(Cc1ccccc1)C(=O)C1=NNC(=O)CC1 the cytotoxicity at 10 µM was -6.49%. With O=C(C1CSc2ccccc2O1)N1CCN(CCO)CC1 (configuration not stated) the cytotoxicity at 10 µM was -6.29%. With COCC(=O)NCCSCCOc1cccc(Br)c1 the cytotoxicity at 10 µM was -9.2%. Work on Cc1cc(C(=O)CN2CCN(c3cnccn3)CC2)c(C)n1C(C)C yielded a cytotoxicity at 10 µM of 7.36%. Compound CS(=O)(=O)c1nccn1Cc1ccc(OC(F)F)cc1 has a cytotoxicity at 10 µM of -0.627%. Compound Cc1cc(C(=O)N2CCN(Cn3cc(Cl)cn3)CC2)on1 has a cytotoxicity at 10 µM of -6.81%. Work on CCNC(=O)NC1CN(CC(=O)NCc2ccccc2C)C[C@@H]1OC (some centres not stated) yielded a cytotoxicity at 10 µM of -1.6%. In the case of COc1cc(OC)c(CNC(=O)NCc2ccc(C#N)cc2)c(OC)c1, the cytotoxicity at 10 µM is reported as 8.01%. For Cc1cc(C)n(CC2CCCN2C(=O)Cc2cn3ccsc3n2)n1 (configuration not stated), the cytotoxicity at 10 µM was -12.5%. For COCC(=O)N1CCC2(C1)c1ccccc1S(=O)(=O)N2CC1CC1 (configuration not stated), the cytotoxicity at 10 µM was 4.39%. Work on CN1CCO[C@@H]2CN(C(=O)NCc3cccc(F)c3)CC[C@@H]2C1 yielded a cytotoxicity at 10 µM of -111%. For Cc1cc(C)c2nc(CN3CCOCC(O)C3)cc(O)c2c1 (configuration not stated), the cytotoxicity at 10 µM was -3.89%. In the case of CCOc1ccc(-c2c(C#N)c(N)nc3c2COCC3)cn1, the cytotoxicity at 10 µM is reported as -0.339%. In the case of Cc1cccc(C(C(=O)NCC2(Cn3nc(C)cc3C)CC2)N(C)C)c1 (configuration not stated), the cytotoxicity at 10 µM is reported as 2.18%. For Cc1ccc(CN(CCN(C)C)Cc2ncc[nH]2)s1, the cytotoxicity at 10 µM was -10.5%. c1cc2c(cc1-c1noc3c1CN(C1CCSC1)CC3)OCO2 (configuration not stated) showed a cytotoxicity at 10 µM of -16.9%. For Cc1noc(-c2ccc(N3CCC[C@H]3CO)nc2)n1, the cytotoxicity at 10 µM was 1.48%. Compound CSCCNC(=O)C1CCC(=O)N(C2CCCC2)C1 (configuration not stated) has a cytotoxicity at 10 µM of -3.75%. With CCOc1ccc(CCCC(=O)N2CCC(c3nnn[nH]3)CC2)cc1C the cytotoxicity at 10 µM was -3.57%. With O=C(NCCc1nc2ccccc2s1)c1coc(CN2CCOCC2)c1 the cytotoxicity at 10 µM was -5.69%. For O=C(CN1CCCC1=O)NCc1cccnc1Oc1ccc(F)c(F)c1, the cytotoxicity at 10 µM was 1.87%. Compound CCC1(C(=O)O)CCCN(C(=O)c2ccc(O)c(Cl)c2)C1 (configuration not stated) has a cytotoxicity at 10 µM of -8.87%. In the case of CN(C)Cc1nnc(C2CCCN(c3cc(C(F)(F)F)ccn3)C2)n1C (configuration not stated), the cytotoxicity at 10 µM is reported as -11.9%. With Cc1cc(C[C@@H]2COC[C@@H]2NC(=O)CN2CCc3ccccc3C2)on1 the cytotoxicity at 10 µM was 6.7%. For Cc1cn(Cc2nc(CC(C)C)nn2-c2ccccn2)c(=O)[nH]c1=O, the cytotoxicity at 10 µM was -8.66%. CN(C)CCCN1CC2(CCN(C(=O)C3(C)CCCCO3)CC2)OC1=O (configuration not stated) gave a cytotoxicity at 10 µM of -8.76%. With Cc1c(O)cccc1C(=O)N1CCCC2(C1)C(=O)N(C)c1ccccc12 (configuration not stated) the cytotoxicity at 10 µM was 4.34%. Compound C=C(C)COc1cccc(C(=O)N(CC)Cc2noc(C)n2)c1 has a cytotoxicity at 10 µM of -4.15%. In the case of Cc1ccsc1-c1nccn1CCN1CCCCC1CO (configuration not stated), the cytotoxicity at 10 µM is reported as -8.11%. For O=S(=O)(c1c(N2CCCC2)ccc2nonc12)N1CCCC1, the cytotoxicity at 10 µM was 5.95%. With CSCCCn1ccnc1-c1cccc(C#N)c1 the cytotoxicity at 10 µM was -13.3%. CCC(Oc1ccc(N(C)S(C)(=O)=O)cc1)C(N)=O (configuration not stated) showed a cytotoxicity at 10 µM of -4.18%. In the case of CC(NC(=O)C1CCN(C(C)C)CC1)c1nncn1C1CCCC1 (configuration not stated), the cytotoxicity at 10 µM is reported as -6.93%. Compound Cc1cc(N2CCC(c3nnc(CN(C)C)n3C3CC3)CC2)ccn1 has a cytotoxicity at 10 µM of 7.57%. CNC(=O)C1(c2cnccn2)CCCN1C(=O)c1ccccc1OC (configuration not stated) showed a cytotoxicity at 10 µM of 3.1%. For N#Cc1cccc(NC(=O)C2CCCN2c2nccs2)c1 (configuration not stated), the cytotoxicity at 10 µM was -5.28%. Compound Cc1ccc(C(=O)N2CCCN(Cc3cccs3)CC2)c(=O)[nH]1 has a cytotoxicity at 10 µM of 1.45%. Compound CCn1c(CN2CCN(C(=O)C3CCC3)CC2)nc2c(F)cccc21 has a cytotoxicity at 10 µM of -3.78%. For O=C(Nc1cc(F)ccc1OCC1CCCO1)N1CCCC1 (configuration not stated), the cytotoxicity at 10 µM was -6.49%. For CN(C)c1cc(CNC(=O)Nc2ccc(F)cc2)ccn1, the cytotoxicity at 10 µM was 0.0418%. NC(=O)C1CCN(C(=O)c2cccc(OCc3cscn3)c2)CC1 gave a cytotoxicity at 10 µM of -15.5%. In the case of Cc1cnn(CCNCc2nc(Cc3ccccc3)no2)c1, the cytotoxicity at 10 µM is reported as -7.7%. O=C(NCCNc1ccc(C(F)(F)F)cn1)c1ccc(Br)cc1F gave a cytotoxicity at 10 µM of 7.15%. Work on CNc1cc2c(nn1)CCN(C(=O)c1cc(F)cc(F)c1)C2 yielded a cytotoxicity at 10 µM of -5.97%. CC(=O)Nc1nc(C(=O)NC(C)c2ccc3c(c2)OCCO3)cs1 (configuration not stated) gave a cytotoxicity at 10 µM of 0.409%. Cc1n[nH]c(=O)c2c(NC(=O)CN3CCCC(C(F)(F)F)C3)oc(C)c12 (configuration not stated) gave a cytotoxicity at 10 µM of -4.87%. O=C(NCC1CC1)[C@H]1CN(Cc2nccs2)C[C@H]2OCC[C@@H]12 gave a cytotoxicity at 10 µM of -109%. Work on Cc1noc([C@H]2C[C@H]3OCC[C@H]3N(Cc3ccc4c(c3)OCO4)C2)n1 yielded a cytotoxicity at 10 µM of 2.67%. Compound O=C([C@H]1C[C@H]2CN(c3ncc(F)cn3)C[C@@H]1O2)N1CCOCC1 has a cytotoxicity at 10 µM of -109%.
